High-throughput results as filed in PubChem BioAssay.
Sampled rows, rich in hits. Any-hit rate of the full collection: about 1.7%.
SR-BI DiI-HDL act = enhances SR-BI lipid uptake from DiI-HDL. CHO ldlA[mSR-BI] cells, DiI-HDL uptake fluorescence, 3 h; 100 = double the neutral-control signal. activation, % at 12.5 µM. 320,000 compounds, 0.096% hits. AID 504775;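 active = mean replicate activation of at least 60% and every replicate at or above 60%; inconclusive = mean or all-replicate condition met, but not both; inactive = mean below 60% and not all replicates reaching 60%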
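system = CHO ldlA[mSR-BI] cells, LDL receptor-null, SR-BI overexpressing | medium = Ham's F12 with 0.5% BSA, HEPES 25 mM, pH 7.4 | probe or stimulus = DiI-HDL 10 µg/mL | compound dosing = single-point compound dose | incubation = compound exposure 3 h, 37 °C | technique = DiI fluorescence, bottom read | read-out = cell-associated DiI fluorescence as measure of HDL uptake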
NTR1 ag = NTR1 (human) agonism; 330,000 compounds, 0.17% hits; activation, % at 20 µM; AID 493036; NTR1-U2OS beta-arrestin-GFP spot imaging, agonist mode;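 active = activation at or above 40% of the spot to cytoplasm intensity ratio, with at least 20 cells analyzed; inconclusive = wells under 20 cells, flagged as cytotoxic or low count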
CaV13 FRET inh = Disruptors of the CACNA1D IQ motif to Ca2+-dependent inactivation inhibitor domain association, primary screening, Förster resonance energy transfer in intact living …; HEK cells, CFP/YFP FRET ICDI-IQ, plate reader, 10 min; percent FRET-ratio fall versus neutral wells; inhibition, % at 12.3 µM; 340,000 compounds, 0.098% hits; AID 743397;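 active = mean replicate inhibition of at least 30% and at least 1% of replicates passing that level; inconclusive = only one of the two criteria is met; inactive = neither criterion is met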
V-ATPase pH = alters yeast V-ATPase proton transport; S. cerevisiae, pHLuorin cytosolic pH fluorescence; response, % at 10 µM; 350,000 compounds, 0.37% hits; AID 504577; in the data active = response mostly above about 7.3%, no sharp cut-off; inactive = mostly below about 5.4%; note: actives read high
Vif imaging = blocks HIV Vif function; 340,000 compounds, 0.35% hits; inhibition, % at 7.49 µM; HEK293T cells, Vif self-association by quenched fluorescence, imaging, 24 h; in the data active = inhibition above about 50%, passing the limit was not always enough; inconclusive = no clear call, values can overlap the other calls; inactive = below about 31%
SR-BI HDL uptake = blocks mouse SR-BI lipid uptake from DiI-HDL; ldlA[mSR-BI] CHO cells, DiI-HDL uptake fluorescence, 3 h; 320,000 compounds, 0.96% hits; inhibition, % at 12.5 µM;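 active = mean replicate inhibition of at least 70% and a set share of replicates each scoring 70 or more; inconclusive = meets just one of the two criteria; inactive = fails both criteria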
Target sequence (Q61009 whole entry, looked up): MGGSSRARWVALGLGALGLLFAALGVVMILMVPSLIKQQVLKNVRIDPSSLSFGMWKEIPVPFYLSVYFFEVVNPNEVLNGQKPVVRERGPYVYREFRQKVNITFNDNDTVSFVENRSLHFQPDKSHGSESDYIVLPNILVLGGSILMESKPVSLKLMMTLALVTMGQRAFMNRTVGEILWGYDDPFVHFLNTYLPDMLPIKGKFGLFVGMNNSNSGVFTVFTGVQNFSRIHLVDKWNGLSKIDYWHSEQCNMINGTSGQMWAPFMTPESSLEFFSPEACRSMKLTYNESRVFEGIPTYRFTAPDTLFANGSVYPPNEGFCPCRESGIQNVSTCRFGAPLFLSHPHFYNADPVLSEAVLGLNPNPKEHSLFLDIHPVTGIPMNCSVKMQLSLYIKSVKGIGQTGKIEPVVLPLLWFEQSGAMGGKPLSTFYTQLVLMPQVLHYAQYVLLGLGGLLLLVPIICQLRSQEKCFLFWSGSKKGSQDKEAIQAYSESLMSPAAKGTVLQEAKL
Hits are given with their value; i = inactive; ? = inconclusive; nt = no result given.

SMILES	SR-BI DiI-HDL act	NTR1 ag	CaV13 FRET inh	V-ATPase pH	Vif imaging	SR-BI HDL uptake
Cc1cc(C)c(C(=O)COC(=O)c2cc([N+](=O)[O-])ccc2N2CCOCC2)cc1C	i	i	i	i	i	79
Cc1cc(N/N=C/c2c(O)ccc3ccccc23)nc(-c2ccccc2O)n1	i	i	i	i	i	90.9
CC(C)C(=O)Nc1nc(-c2ccc(S(=O)(=O)N3CCOCC3)cc2)cs1	i	i	i	i	i	i
Cc1ccc2c(c1)-c1c(cnn1CC(=O)Nc1ccccc1N1CCN(C)CC1)CO2	i	i	46	i	i	i
Cc1cc(C)nc(N/N=C/C2=C(N3CCOCC3)C(=C\c3ccc(Cl)cc3)/CC2)n1	i	i	i	i	i	73.8
Cc1ccc(NC(=O)/C=C/C(=O)O)c(NC(=O)c2ccccc2)c1	i	i	i	i	52.8	i
O=C(N/N=C/c1ccc(F)cc1)c1cccc(NC(=O)c2ccc(F)cc2)c1	i	i	i	i	i	72
Cc1ccc(C)c(CN2C(=O)C(C)Oc3ccc(C)cc32)c1 (stereo not given)	i	i	i	i	i	77
CS(=O)(=O)c1ncc(Cl)c(C(=O)Nc2ccc(OC(F)F)cc2)n1	i	i	nt	i	53.8	i
COc1cc(C(=O)NCCCNc2nc3cc(C)cc(C)c3cc2C#N)cc(OC)c1OC	i	i	i	i	i	i
Fc1c(F)c(-n2nnc3ccccc32)c(F)c(F)c1Cl	i	i	i	i	60	i
Cc1ccc(Nc2nc3ccccc3nc2Nc2c(C)n(C)n(-c3ccccc3)c2=O)cc1	i	i	i	i	i	92
COc1ccc(OCCN2CCC(C(=O)NC(c3ccccn3)c3ccccc3OC)CC2)cc1 (stereo not given)	nt	nt	i	nt	50.9	nt
Cn1nc2c3cc(F)ccc3n(Cc3ccc(F)cc3)cc-2c1=O	i	i	i	i	i	i
COCCNC(=O)NC1(C(F)(F)F)Oc2ccc(Cl)cc2O1 (stereo not given)	i	i	i	nt	i	i
COc1ccc(OCCCC(=O)Nc2nccs2)cc1	i	i	i	i	i	i
COc1ccc(C(=O)c2ccc(Cl)c([N+](=O)[O-])c2)cc1	i	i	i	i	69	i
CN(C)c1nc(NNC(=O)c2ccccc2)nc(N(C)C)n1	i	nt	i	i	i	i
CCOc1ccc(C(=O)NCC(=O)NCCSc2ccc(Br)cc2)cc1OCC	i	nt	i	i	i	87
COc1ccccc1/C=C/C=N/NC(=O)c1ccc(=O)n(C)c1	i	i	i	i	i	i
CCOc1ccc(-n2c(COc3ccccc3)nnc2SCC(N)=O)cc1	i	i	i	i	i	i
CCN(CC(=O)Nc1cccc(OC)c1)C(=O)c1ccc(C)s1	i	i	i	i	i	i
O=C(Nc1ccc(Nc2ccccc2)cc1)c1ccc(F)cc1	i	i	i	i	i	i
O=C(N/N=C/c1cccc2ccccc12)c1ccc(CN2CCOCC2)cc1	i	i	i	i	i	i
Cc1cccn2c(=O)c(/C=C(\C#N)C(N)=O)c(Oc3ccccc3)nc12	i	i	38	i	i	i
SMILES	SR-BI DiI-HDL act	NTR1 ag	CaV13 FRET inh	V-ATPase pH	Vif imaging	SR-BI HDL uptake
CN1C(=O)N(C)C(c2cccc([N+](=O)[O-])c2)C2=C1CCCC2=O (stereo not given)	i	i	i	i	i	i
Cc1cccc(OCC(=O)Nc2ccc3c(c2)nc(CCN2CCN(c4ccccn4)CC2)n3C)c1	i	i	i	i	i	73
O=C(c1ccccc1)c1cccn1CC(=O)N1CCCCCC1	i	i	i	i	i	i
O=C(NCc1ccco1)c1ccc(S(=O)(=O)N2CCCc3ccccc32)cc1	i	i	i	i	i	76
O=S(=O)(Nc1ccc(-c2nc3cccnc3s2)cc1)c1cccs1	i	i	i	i	i	i
Cc1cc(C)n2nc(-c3sccc3-n3cccc3)cc2n1	i	i	nt	i	nt	i
O=C(CN(Cc1ccccc1)C(=O)CNS(=O)(=O)c1ccccc1)NCC1CCCO1 (stereo not given)	nt	i	i	i	i	nt
O=C(NCc1cccnc1)NC1(C(F)(F)F)Oc2ccc(Cl)cc2O1 (stereo not given)	i	i	nt	i	137	i
COc1ccc(C(=O)Nc2ccc(NC(=O)c3ccccc3OC)nc2)cc1	i	i	i	i	i	79
N#Cc1ccc(S(=O)(=O)N2CCCc3nc(-c4ccccc4)ccc32)cc1	nt	nt	i	nt	nt	nt
COc1ccc(/C=c2\s/c(=C/C(=O)c3ccc(C)cc3)[nH]c2=O)cc1OC	i	i	i	i	i	74
CCS(=O)(=O)c1ncc(Cl)c(C(=O)Nc2ccc(S(=O)(=O)N(C)c3ccccc3)cc2)n1	i	i	i	i	i	85.5
O=C(Nc1ccc(NC(=S)NC(=O)c2ccco2)cc1)c1ccc(Br)cc1	nt	nt	i	i	53	nt
Cc1cc(C)nc(NC(=NCCc2c[nH]c3ccccc23)NC(=O)c2ccco2)n1	i	i	i	i	i	71
Cc1cc2nc(-c3ccncc3)cc(C(F)(F)F)n2n1	i	i	i	i	i	i
Cc1c(NC(=O)CN2CCN(c3ccc(O)cc3)CC2)c(=O)n(-c2ccccc2)n1C	i	i	i	i	i	i
COc1ccc(OCC(=O)OCC(=O)NC2CCCCC2C)cc1 (stereo not given)	i	i	i	i	i	i
COC(=O)C1=C(C)N(C)C(=NCc2ccc3c(c2)OCO3)NC1c1ccc(F)cc1 (stereo not given)	nt	nt	i	nt	nt	nt
CCN1C/C(=C\c2cccc([N+](=O)[O-])c2)C(=O)/C(=C/c2cccc([N+](=O)[O-])c2)C1	i	nt	i	i	70.1	i
COC(=O)C[C@@H]1CC[C@@H](NC(C)=O)[C@@H](CO)O1	nt	nt	i	nt	nt	nt
COc1ccc(CCNC(=O)CSc2nnc(-c3ccc(F)cc3)c3ccccc23)cc1OC	i	i	i	i	i	i
NC(=O)NC(CCC(=O)O)C(=O)O (stereo not given)	i	i	nt	i	65	i
